Test results reported in ChEMBL document CHEMBL1687841, “Molecular analysis of antimicrobial resistance mechanisms in Neisseria gonorrhoeae isolates from Ontario, Canada” (2011).
≈ marks a conversion by molar mass, not a printed value.

What was measured:
[1] = tested on: Neisseria gonorrhoeae; assay: Antimicrobial activity against Neisseria gonorrhoeae clinical isolates assessed as percent resistant isolates after 24 hrs by agar dilution method; format: functional
[2] = tested on: Neisseria gonorrhoeae; assay: Antimicrobial activity against Neisseria gonorrhoeae clinical isolates assessed as percent susceptible isolates after 24 hrs by agar dilution method; format: functional
[3] = tested on: Neisseria gonorrhoeae; assay: Antimicrobial activity against Neisseria gonorrhoeae clinical isolates after 24 hrs by agar dilution method; format: functional
[4] = tested on: Neisseria gonorrhoeae; assay: microbe, parasite or virus in culture; conditions: 24 h
[5] = tested on: Neisseria gonorrhoeae; assay: Antimicrobial activity against Neisseria gonorrhoeae clinical isolates harboring PBP2 XXXIV pattern, MAST 51 after 24 hrs by agar dilution method; format: functional
Method in brief: (§1)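 Ontario clinical isolates grown on GC agar plus 1% defined growth supplement, 37°C, 5% CO2, 20 to 24 h, subcultured twice before testing. MICs by agar dilution per CLSI guidelines. QC strains: ATCC 49226 and 2008 WHO panel strains F, G, K, L, N, O, P. Genotypes deduced by PCR and sequencing of ponA, penA, porB, mtrR and its promoter.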

[6] = tested on: Neisseria gonorrhoeae; assay: Antimicrobial activity against Neisseria gonorrhoeae clinical isolates harboring porB G120K, A121D mutant gene, PBP1 L421P mutant gene, PBP2 XXXVIII pattern, deletion of nucleotide A from […] promoter, MAST 3563 after 24 hrs by agar dilution method; format: functional; method in brief: as §1
[7] = tested on: Neisseria gonorrhoeae; assay: Antimicrobial activity against Neisseria gonorrhoeae clinical isolates harboring porB A121S mutant gene, PBP1 L421P mutant gene, PBP2 XXXVIII pattern, deletion of nucleotide A from […] promoter, MAST 3116 after 24 hrs by agar dilution method; format: functional; method in brief: as §1
[8] = tested on: Neisseria gonorrhoeae; assay: Antimicrobial activity against Neisseria gonorrhoeae clinical isolates harboring porB G120K, A121D mutant gene, PBP1 L421P mutant gene, PBP2 XXXVIII pattern, deletion of nucleotide A from […] promoter, MAST 3158 after 24 hrs by agar dilution method; format: functional; method in brief: as §1
[9] = tested on: Neisseria gonorrhoeae; assay: Antimicrobial activity against Neisseria gonorrhoeae clinical isolates harboring porB G120K, A121D mutant gene, PBP1 L421P mutant gene, PBP2 XXXVIII pattern, insertion of nucleotide T from […] promoter, MAST 3158 after 24 hrs by agar dilution method; format: functional; method in brief: as §1
[10] = tested on: Neisseria gonorrhoeae; assay: Antimicrobial activity against Neisseria gonorrhoeae clinical isolates harboring PBP2 XXXV pattern, deletion of nucleotide A from […] promoter, MAST 546 after 24 hrs by agar dilution method; format: functional; method in brief: as §1
[11] = tested on: Neisseria gonorrhoeae; assay: Antimicrobial activity against Neisseria gonorrhoeae clinical isolates harboring porB G120K, A121D mutant gene, PBP2 XXXVIII pattern, deletion of nucleotide A from […] promoter, MAST 3158 after 24 hrs by agar dilution method; format: functional; method in brief: as §1
[12] = tested on: Neisseria gonorrhoeae; assay: Antimicrobial activity against Neisseria gonorrhoeae clinical isolates harboring porB G120K, A121D mutant gene, PBP1 L421P mutant gene, PBP2 XXXIV pattern, deletion of nucleotide A from […] promoter, MAST 225 after 24 hrs by agar dilution method; format: functional; method in brief: as §1
[13] = tested on: Neisseria gonorrhoeae; assay: Antimicrobial activity against Neisseria gonorrhoeae clinical isolates harboring PBP2 XXXVIII pattern, deletion of nucleotide A from […] promoter, MAST 3553 after 24 hrs by agar dilution method; format: functional; method in brief: as §1
[14] = tested on: Neisseria gonorrhoeae; assay: Antimicrobial activity against Neisseria gonorrhoeae clinical isolates harboring PBP1 L421P mutant gene, PBP2 XXXVII pattern, deletion of nucleotide A from […] promoter, MtrR G45D mutant MAST 299 after 24 hrs by agar dilution method; format: functional; method in brief: as §1
[15] = tested on: Neisseria gonorrhoeae; assay: Antimicrobial activity against Neisseria gonorrhoeae clinical isolates harboring porB G120K, A121D mutant gene, PBP1 L421P mutant gene, PBP2 XXXVIII pattern, deletion of nucleotide A from […] promoter, MAST 3570 after 24 hrs by agar dilution method; format: functional; method in brief: as §1
[16] = tested on: Neisseria gonorrhoeae; assay: Antimicrobial activity against Neisseria gonorrhoeae clinical isolates harboring porB G120K, A121D mutant gene, PBP2 XXXVI pattern, deletion of nucleotide A from […] promoter, MAST 3596 after 24 hrs by agar dilution method; format: functional; method in brief: as §1

Row | SMILES | Activity [1] [%] | Activity [2] [%] | MIC50 [3] [µg/mL] | MIC90 [3] [µg/mL] | MIC [4] [µg/mL] | MIC [5] [µg/mL] | MIC [6] [µg/mL] | MIC [7] [µg/mL] | MIC [8] [µg/mL] | MIC [9] [µg/mL] | MIC [10] [µg/mL] | MIC [11] [µg/mL] | MIC [12] [µg/mL] | MIC [13] [µg/mL] | MIC [14] [µg/mL] | MIC [15] [µg/mL] | MIC [16] [µg/mL] | MIC [3] [µg/mL]
1 | CN(C)[C@@H]1C(O)=C(C(N)=O)C(=O)[C@@]2(O)C(O)=C3C(=O)c4c(O)cccc4[C@@](C)(O)[C@H]3C[C@@H]12 [TETRACYCLINE] | 25.5 | 27.5 | 0.5 (≈ 1.13 µM) | 2 (≈ 4.5 µM) | – | – | – | – | – | – | – | – | – | – | – | – | – | –
2 | CC[C@H]1OC(=O)[C@H](C)[C@@H](O[C@H]2C[C@@](C)(OC)[C@@H](O)[C@H](C)O2)[C@H](C)[C@@H](O[C@@H]2O[C@H](C)C[C@H](N(C)C)[C@H]2O)[C@](C)(O)C[C@@H](C)CN(C)[C@H](C)[C@@H](O)[C@]1(C)O [AZITHROMYCIN] | – | – | – | – | 0.25 (≈ 0.334 µM) | – | – | – | – | – | – | – | – | – | – | – | – | –
3 | CN[C@@H]1[C@H](O)[C@H](NC)[C@H]2O[C@@]3(O)C(=O)C[C@@H](C)O[C@H]3O[C@@H]2[C@H]1O [SPECTINOMYCIN] | 0 | 100 | ≤ 32 | ≤ 32 | – | – | – | – | – | – | – | – | – | – | – | – | – | –
4 | C=CC1=C(C(=O)O)N2C(=O)[C@@H](NC(=O)/C(=N\OCC(=O)O)c3csc(N)n3)[C@H]2SC1 [CEFIXIME] | 0 | 100 | ≤ 0.03 | ≤ 0.03 | – | 0.125 (≈ 0.276 µM) | 0.125 (≈ 0.276 µM) | 0.125 (≈ 0.276 µM) | 0.125 (≈ 0.276 µM) | 0.125 (≈ 0.276 µM) | 0.125 (≈ 0.276 µM) | 0.25 (≈ 0.551 µM) | 0.25 (≈ 0.551 µM) | 0.125 (≈ 0.276 µM) | 0.25 (≈ 0.551 µM) | 0.125 (≈ 0.276 µM) | 0.125 (≈ 0.276 µM) | –
5 | CC1(C)S[C@@H]2[C@H](NC(=O)Cc3ccccc3)C(=O)N2[C@H]1C(=O)O [PENICILLIN G] | 12.1 | 10.7 | 0.25 (≈ 0.748 µM) | 2 (≈ 5.98 µM) | – | 1 (≈ 2.99 µM) | 1 (≈ 2.99 µM) | 2 (≈ 5.98 µM) | 1 (≈ 2.99 µM) | 1 (≈ 2.99 µM) | 1 (≈ 2.99 µM) | 1 (≈ 2.99 µM) | 2 (≈ 5.98 µM) | 0.5 (≈ 1.5 µM) | 2 (≈ 5.98 µM) | 2 (≈ 5.98 µM) | 0.5 (≈ 1.5 µM) | –
6 | CC[C@H]1OC(=O)[C@H](C)[C@@H](O[C@H]2C[C@@](C)(OC)[C@@H](O)[C@H](C)O2)[C@H](C)[C@@H](O[C@@H]2O[C@H](C)C[C@H](N(C)C)[C@H]2O)[C@](C)(O)C[C@@H](C)C(=O)[C@H](C)[C@@H](O)[C@]1(C)O [ERYTHROMYCIN] | 22.8 | 77.2 | ≤ 1 | 2 (≈ 2.73 µM) | – | – | – | – | – | – | – | – | – | – | – | – | – | ≤ 1
7 | CO/N=C(\C(=O)N[C@@H]1C(=O)N2C(C(=O)O)=C(CSc3nc(=O)c(O)nn3C)CS[C@H]12)c1csc(N)n1 [CEFTRIAXONE] | 0 | 100 | ≤ 0.03 | ≤ 0.06 | – | 0.063 (≈ 0.114 µM) | 0.063 (≈ 0.114 µM) | 0.063 (≈ 0.114 µM) | 0.063 (≈ 0.114 µM) | 0.063 (≈ 0.114 µM) | 0.125 (≈ 0.225 µM) | 0.125 (≈ 0.225 µM) | 0.125 (≈ 0.225 µM) | 0.032 (≈ 0.0577 µM) | 0.125 (≈ 0.225 µM) | 0.063 (≈ 0.114 µM) | 0.125 (≈ 0.225 µM) | –
